ChEMBL document CHEMBL4229460, “Design and biological evaluation of novel hybrids of 1, 5-diarylpyrazole and Chrysin for selective COX-2 inhibition” (Bioorg Med Chem, 2018)

How the values were obtained:
HeLa [1] = assay: Disruption of mitochondrial membrane potential in human HeLa cells assessed as intact mitochondrial membrane at 10 uM after 12 hrs by JC1 staining based flow cytometry (reference value: 99.2%); assay type: functional
HeLa [2] = assay: Disruption of mitochondrial membrane potential in human HeLa cells assessed as collapse of the mitochondrial membrane potential at 10 uM after 12 hrs by JC1 staining based flow cytometry (reference value: 0.768%); assay type: functional
MCF7 = assay: Antiproliferative activity against human MCF7 cells after 48 hrs by MTT assay; assay type: functional, cell-based; settings: MCF7, 48 h
[3] = molecular target: T1, Prostaglandin G/H synthase 2 (Homo sapiens, UniProt P35354); assay: Inhibition of COX2 (unknown origin) using arachidonic acid as substrate pretreated for 10 mins followed by substrate addition and measured after 2 mins by ELISA
T1 sequence (P35354 whole entry): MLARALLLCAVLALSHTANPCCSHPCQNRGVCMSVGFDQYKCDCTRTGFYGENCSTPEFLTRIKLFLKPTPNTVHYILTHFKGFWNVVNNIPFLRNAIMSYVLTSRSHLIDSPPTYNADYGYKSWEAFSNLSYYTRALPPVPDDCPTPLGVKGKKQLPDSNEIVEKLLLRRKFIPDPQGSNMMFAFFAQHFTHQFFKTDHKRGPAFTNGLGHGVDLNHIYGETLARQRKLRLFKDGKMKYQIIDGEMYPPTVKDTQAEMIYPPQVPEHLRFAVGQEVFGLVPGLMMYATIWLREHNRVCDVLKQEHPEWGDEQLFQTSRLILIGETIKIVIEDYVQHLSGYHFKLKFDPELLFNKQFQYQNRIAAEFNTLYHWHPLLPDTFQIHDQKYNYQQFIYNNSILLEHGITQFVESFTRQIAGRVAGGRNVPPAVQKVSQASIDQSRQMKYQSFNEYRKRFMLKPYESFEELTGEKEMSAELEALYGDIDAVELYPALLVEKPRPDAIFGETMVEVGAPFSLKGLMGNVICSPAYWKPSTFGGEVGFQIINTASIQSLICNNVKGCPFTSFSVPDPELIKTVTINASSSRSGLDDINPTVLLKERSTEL

HEK-293T = assay: Cytotoxicity against human 293T cells after 48 hrs by MTT assay; assay type: cell-based
A549 = assay: Antiproliferative activity against human A549 cells after 48 hrs by MTT assay; assay type: functional, cell-based; settings: A549, 48 h
How it was run: (§1)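 Cells kept in DMEM with 10% FBS, penicillin/streptomycin, 37 °C, 5% CO₂. Seeded at 5 × 10⁴ cells/well and allowed to adhere 12 h. Exposed to 0, 0.1, 1, 10 and 100 μM (final) for 48 h. Viability read by MTT reduction at OD 570 nm with 630 nm reference. IC50 reported as mean ± SD of three independent experiments.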

B16-F10 = assay: Antiproliferative activity against mouse B16F10 cells after 48 hrs by MTT assay; assay type: functional, cell-based; settings: B16-F10, 48 h; how it was run: as §1
[4] = molecular target: Prostaglandin G/H synthase 1 (Homo sapiens, UniProt P23219); assay: Inhibition of COX1 (unknown origin) using arachidonic acid as substrate pretreated for 10 mins followed by substrate addition and measured after 2 mins by ELISA; assay type: ADME
Chain of Prostaglandin G/H synthase 1 (P23219 whole entry): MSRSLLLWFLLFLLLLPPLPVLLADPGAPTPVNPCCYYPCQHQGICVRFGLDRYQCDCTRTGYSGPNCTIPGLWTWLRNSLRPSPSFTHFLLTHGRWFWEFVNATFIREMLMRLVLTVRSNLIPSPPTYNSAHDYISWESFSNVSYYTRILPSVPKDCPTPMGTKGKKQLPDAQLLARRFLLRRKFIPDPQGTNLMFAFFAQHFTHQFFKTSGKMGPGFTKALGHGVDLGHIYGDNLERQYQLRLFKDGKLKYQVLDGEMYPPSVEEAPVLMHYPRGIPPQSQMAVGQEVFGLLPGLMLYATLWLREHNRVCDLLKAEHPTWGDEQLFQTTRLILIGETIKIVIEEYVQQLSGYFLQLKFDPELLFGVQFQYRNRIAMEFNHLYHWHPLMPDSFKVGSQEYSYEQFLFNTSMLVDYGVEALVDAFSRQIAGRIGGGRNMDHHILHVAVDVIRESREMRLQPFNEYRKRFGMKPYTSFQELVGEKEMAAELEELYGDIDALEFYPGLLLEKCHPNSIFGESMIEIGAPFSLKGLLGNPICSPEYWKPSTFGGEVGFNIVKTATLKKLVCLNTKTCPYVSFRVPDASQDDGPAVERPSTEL

HeLa [5] = assay: Antiproliferative activity against human HeLa cells after 48 hrs by MTT assay; assay type: functional, cell-based
Homo sapiens = organism: Homo sapiens; assay: Selectivity index, ratio of IC50 for COX1 (unknown origin) to ratio of IC50 for COX2 (unknown origin)
How it was run: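 Enzyme ELISA kit: COX-1 or COX-2 preincubated with compound at 0, 1, 10 or 100 μM for 10 min at 37 °C in 0.1 M Tris-HCl pH 8.0, 5 mM EDTA, 2 mM phenol, 1 μM heme. Started with 100 μM arachidonic acid for 2 min at 37 °C, stopped with 1 M HCl. PGH₂ reduced by stannous chloride; PGF2α read by enzyme immunoassay at 450 nm. Index taken as the ratio of the COX IC50 values.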

Work on `N#CC(C#N)=NNc1cccc(Cl)c1` [CARBONYL CYANIDE M-CHLOROPHENYLHYDRAZONE] yielded an Activity (HeLa [1]) of 59.5% and an Activity (HeLa [2]) of 40.5%.
Work on `Cc1ccc(-n2nc(COC(=O)COc3cc(O)c4c(=O)cc(-c5ccccc5)oc4c3)cc2-c2cccc(C)c2)cc1` yielded an IC50 (MCF7) of 3.25 µM, an IC50 [3] of 1.19 µM and an IC50 (HEK-293T) of 398 µM. For the same compound, the IC50 (A549) was 11.6 µM, the IC50 (B16-F10) was 4.33 µM and the IC50 [4] was 32.2 µM. The IC50 (HeLa [5]) was 1.31 µM and the Ratio IC50 (Homo sapiens) was 27.
Work on `Cc1ccc(-n2nc(COC(=O)COc3cc(O)c4c(=O)cc(-c5ccccc5)oc4c3)cc2-c2ccc([N+](=O)[O-])cc2)cc1` yielded an IC50 (MCF7) of 15.8 µM, an IC50 [3] of 1.39 µM and an IC50 (HEK-293T) of 216 µM. It also gave an IC50 (A549) of 5.88 µM, an IC50 (B16-F10) of 2.71 µM and an IC50 [4] of 44.8 µM. It also gave an IC50 (HeLa [5]) of 18.4 µM and a Ratio IC50 (Homo sapiens) of 32.1.
`Cc1ccc(-c2cc(COC(=O)COc3cc(O)c4c(=O)cc(-c5ccccc5)oc4c3)nn2-c2ccccc2)cc1` showed an IC50 (MCF7) of 5.43 µM, an IC50 [3] of 0.93 µM and an IC50 (HEK-293T) of 315 µM. The IC50 (A549) was 4.49 µM, the IC50 (B16-F10) was 2.59 µM and the IC50 [4] was 45 µM. The IC50 (HeLa [5]) was 4.78 µM and the Ratio IC50 (Homo sapiens) was 48.4.
`O=C(COc1cc(O)c2c(=O)cc(-c3ccccc3)oc2c1)OCc1cc(-c2cccc(Cl)c2)n(-c2ccccc2)n1` gave an IC50 (MCF7) of 32.9 µM, an IC50 [3] of 4.43 µM and an IC50 (HEK-293T) of 188 µM. The IC50 (A549) was 4.71 µM, the IC50 (B16-F10) was 7.86 µM and the IC50 [4] was 44.8 µM. It also gave an IC50 (HeLa [5]) of 1.75 µM and a Ratio IC50 (Homo sapiens) of 10.1.
For `Cc1ccc(-c2cc(COC(=O)COc3cc(O)c4c(=O)cc(-c5ccccc5)oc4c3)nn2-c2ccc(C)cc2)cc1`, the IC50 (MCF7) was 3.23 µM, the IC50 [3] was 0.42 µM and the IC50 (HEK-293T) was 197 µM. For the same compound, the IC50 (A549) was 2.87 µM, the IC50 (B16-F10) was 3.51 µM and the IC50 [4] was 41.2 µM. For the same compound, the IC50 (HeLa [5]) was 2.87 µM and the Ratio IC50 (Homo sapiens) was 96.
